Measurements as given in ChEMBL document CHEMBL4689842, “EUbOPEN Chemogenomics Library wave 1” (2021).

System: HEK-293T
Test: Multiplex assay against HEK293T;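 for Population Tubulin-Different-Phenotype (%): share of the cells with healthy nuclei that show this phenotype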
Assay type: toxicity, cell-based
Details: human
Procedure, shortened: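 Live cells were stained at seeding with Hoechst33342, BioTracker Green Microtubule Cytoskeleton Dye, MitoTracker Red and Annexin V Alexa Fluor 680, then imaged on a CQ1 microscope at 37°C and 5% CO2 after compound addition. CellPathfinder machine-learning gating split cells into Hoechst high-intensity objects or normal cells. Normal cells were split into healthy, pyknosed or fragmented nuclei, and pyknosed cells into mitotic or apoptotic. Tubulin, mitochondrial-mass and membrane-permeability phenotypes are per cents of healthy-nucleus cells.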

[1] = 12 h, 1 µM, compound concentration 1 uM, replicate 1
[2] = 12 h, 1 µM, compound concentration 1 uM, replicate 2
[3] = 12 h, 10 µM, compound concentration 10 uM, replicate 1
[4] = 12 h, 10 µM, compound concentration 10 uM, replicate 2
[5] = 24 h, 1 µM, compound concentration 1 uM, replicate 1
[6] = 24 h, 1 µM, compound concentration 1 uM, replicate 2
[7] = 24 h, 10 µM, compound concentration 10 uM, replicate 1
[8] = 24 h, 10 µM, compound concentration 10 uM, replicate 2

## CN(C)C/C=C/C(=O)Nc1cc2c(Nc3ccc(F)c(Cl)c3)ncnc2cc1O[C@H]1CCOC1.O=C(O)/C=C\C(=O)O.O=C(O)/C=C\C(=O)O [AFATINIB DIMALEATE]
[1]
  Population Apoptotic (%): 26%
  Population Fragmented Nuclei (%): 23%
  Population Healthy Nuclei (%): 54%
  Population Hoechst High Intensity Objects (%): 15%
  Population Membrane Permeable-Phenotype (%): 5%
  Population Mitochondria Different-Phenotype (%): 4%
  Population Mitotic Cells (%): 73%
  Population Normal (%): 84%
  Population Pyknosed Nuclei (%): 22%
  Population Tubulin-Different-Phenotype (%): 5%
  Total Cell Count: 581
[2]
  Population Apoptotic (%): 16%
  Population Fragmented Nuclei (%): 6%
  Population Healthy Nuclei (%): 87%
  Population Hoechst High Intensity Objects (%): 3%
  Population Membrane Permeable-Phenotype (%): 4%
  Population Mitochondria Different-Phenotype (%): 13%
  Population Mitotic Cells (%): 83%
  Population Normal (%): 96%
  Population Pyknosed Nuclei (%): 5%
  Population Tubulin-Different-Phenotype (%): 10%
  Total Cell Count: 1304
[3]
  Population Apoptotic (%): 23%
  Population Fragmented Nuclei (%): 17%
  Population Healthy Nuclei (%): 32%
  Population Hoechst High Intensity Objects (%): 18%
  Population Membrane Permeable-Phenotype (%): 17%
  Population Mitochondria Different-Phenotype (%): 35%
  Population Mitotic Cells (%): 76%
  Population Normal (%): 81%
  Population Pyknosed Nuclei (%): 50%
  Population Tubulin-Different-Phenotype (%): 82%
  Total Cell Count: 647
[4]
  Population Apoptotic (%): 17%
  Population Fragmented Nuclei (%): 3%
  Population Healthy Nuclei (%): 53%
  Population Hoechst High Intensity Objects (%): 4%
  Population Membrane Permeable-Phenotype (%): 9%
  Population Mitochondria Different-Phenotype (%): 64%
  Population Mitotic Cells (%): 82%
  Population Normal (%): 96%
  Population Pyknosed Nuclei (%): 42%
  Population Tubulin-Different-Phenotype (%): 97%
  Total Cell Count: 999
[5]
  Population Apoptotic (%): 25%
  Population Fragmented Nuclei (%): 17%
  Population Healthy Nuclei (%): 71%
  Population Hoechst High Intensity Objects (%): 10%
  Population Membrane Permeable-Phenotype (%): 6%
  Population Mitochondria Different-Phenotype (%): 3%
  Population Mitotic Cells (%): 74%
  Population Normal (%): 89%
  Population Pyknosed Nuclei (%): 11%
  Population Tubulin-Different-Phenotype (%): 7%
  Total Cell Count: 598
[6]
  Population Apoptotic (%): 12%
  Population Fragmented Nuclei (%): 20%
  Population Healthy Nuclei (%): 76%
  Population Hoechst High Intensity Objects (%): 3%
  Population Membrane Permeable-Phenotype (%): 4%
  Population Mitotic Cells (%): 87%
  Population Normal (%): 96%
  Population Pyknosed Nuclei (%): 3%
  Population Tubulin-Different-Phenotype (%): 9%
  Total Cell Count: 2098
[7]
  Population Apoptotic (%): 39%
  Population Fragmented Nuclei (%): 23%
  Population Healthy Nuclei (%): 34%
  Population Hoechst High Intensity Objects (%): 19%
  Population Membrane Permeable-Phenotype (%): 10%
  Population Mitochondria Different-Phenotype (%): 58%
  Population Mitotic Cells (%): 60%
  Population Normal (%): 80%
  Population Pyknosed Nuclei (%): 42%
  Population Tubulin-Different-Phenotype (%): 77%
  Total Cell Count: 637
[8]
  Population Apoptotic (%): 25%
  Population Fragmented Nuclei (%): 12%
  Population Healthy Nuclei (%): 55%
  Population Hoechst High Intensity Objects (%): 9%
  Population Membrane Permeable-Phenotype (%): 6%
  Population Mitochondria Different-Phenotype (%): 69%
  Population Mitotic Cells (%): 74%
  Population Normal (%): 90%
  Population Pyknosed Nuclei (%): 32%
  Population Tubulin-Different-Phenotype (%): 90%
  Total Cell Count: 1048
